What was measured:
EH domain of EHD1 = assay: ITC of NPF peptides binding to EHD1 EH; parameters: species or system mouse; details: for Ka / TΔS / ΔG / ΔH / ΔS: 25 mM MOPS pH 7.0, 1 mM CaCl2
In short: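 Mouse EHD1 EH domain (V437–E534) expressed as a GST fusion, purified on glutathione resin and thrombin-cleaved on beads. Protein and peptides were dialysed at 4°C against 25 mM MOPS pH 7.0, 1 mM CaCl2, with KCl varied where applicable. ITC was run at 20°C unless stated (5–25°C), with 50–200 μM protein in the cell and peptide titrant 10-fold higher. Single-site fit gave Ka, n and ΔH; ΔG = −RTlnKa, and TΔS came from ΔG = ΔH − TΔS.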

Eps15 EH2 = assay: ITC of Rsn5-NPF1 with Eps15 EH2; assay type: binding; details: protein concentration in the ITC cell increased to 0.5 mM

Ac-GPSLNPFDEED-NH2 [Rsn5-NPF1]
fold higher affinity than Rfp2-NPF2 (EH domain of EHD1; ITC, EHD1 EH): 100 fold | Ka (EH domain of EHD1; ITC, 5.0 °C): 2.03e+06 M⁻¹ | TΔS (EH domain of EHD1; ITC, 5.0 °C): -0.9542 kcal/mol | ΔG (EH domain of EHD1; ITC, 5.0 °C): -8.02 kcal/mol | ΔH (EH domain of EHD1; ITC, 5.0 °C): -8.986 kcal/mol | ΔS (EH domain of EHD1; ITC, 5.0 °C): −3.43 cal mol^−1 K^−1 | Ka (EH domain of EHD1; ITC, 10.0 °C): 1.71e+06 M⁻¹ | TΔS (EH domain of EHD1; ITC, 10.0 °C): -1.606 kcal/mol | ΔG (EH domain of EHD1; ITC, 10.0 °C): -8.068 kcal/mol | ΔH (EH domain of EHD1; ITC, 10.0 °C): -9.684 kcal/mol | ΔS (EH domain of EHD1; ITC, 10.0 °C): −5.67 cal mol^−1 K^−1 | Ka (EH domain of EHD1; ITC, 15.0 °C): 1.1e+06 M⁻¹ | TΔS (EH domain of EHD1; ITC, 15.0 °C): -2.467 kcal/mol | ΔG (EH domain of EHD1; ITC, 15.0 °C): -7.958 kcal/mol | ΔH (EH domain of EHD1; ITC, 15.0 °C): -10.44 kcal/mol | ΔS (EH domain of EHD1; ITC, 15.0 °C): −8.56 cal mol^−1 K^−1 | Ka (EH domain of EHD1; ITC, 20.0 °C): 814000 M⁻¹ | TΔS (EH domain of EHD1; ITC, 20.0 °C): -3.401 kcal/mol | ΔG (EH domain of EHD1; ITC, 20.0 °C): -7.921 kcal/mol | ΔH (EH domain of EHD1; ITC, 20.0 °C): -11.33 kcal/mol | ΔS (EH domain of EHD1; ITC, 20.0 °C): −11.6 cal mol^−1 K^−1 | Ka (EH domain of EHD1; ITC, 20 °C, KCl 25.0 mM): 302000 M⁻¹ | TΔS (EH domain of EHD1; ITC, 20 °C, KCl 25.0 mM): -3.079 kcal/mol | ΔH (EH domain of EHD1; ITC, 20 °C, KCl 25.0 mM): -10.42 kcal/mol | ΔS (EH domain of EHD1; ITC, 20 °C, KCl 25.0 mM): −10.5 cal mol^−1 K^−1 | Ka (EH domain of EHD1; ITC, 20 °C, KCl 50.0 mM): 168000 M⁻¹ | TΔS (EH domain of EHD1; ITC, 20 °C, KCl 50.0 mM): -3.401 kcal/mol | ΔG (EH domain of EHD1; ITC, 20 °C, KCl 50.0 mM): -7.002 kcal/mol | ΔH (EH domain of EHD1; ITC, 20 °C, KCl 50.0 mM): -10.42 kcal/mol | ΔS (EH domain of EHD1; ITC, 20 °C, KCl 50.0 mM): −11.6 cal mol^−1 K^−1 | Ka (EH domain of EHD1; ITC, 20 °C, KCl 75.0 mM): 115000 M⁻¹ | TΔS (EH domain of EHD1; ITC, 20 °C, KCl 75.0 mM): -3.548 kcal/mol | ΔG (EH domain of EHD1; ITC, 20 °C, KCl 75.0 mM): -6.782 kcal/mol | ΔH (EH domain of EHD1; ITC, 20 °C, KCl 75.0 mM): -10.34 kcal/mol | ΔS (EH domain of EHD1; ITC, 20 °C, KCl 75.0 mM): −12.1 cal mol^−1 K^−1 | Ka (EH domain of EHD1; ITC, 20 °C, KCl 100.0 mM): 86500 M⁻¹ | TΔS (EH domain of EHD1; ITC, 20 °C, KCl 100.0 mM): -4.251 kcal/mol | ΔG (EH domain of EHD1; ITC, 20 °C, KCl 100.0 mM): -6.616 kcal/mol | ΔH (EH domain of EHD1; ITC, 20 °C, KCl 100.0 mM): -10.88 kcal/mol | ΔS (EH domain of EHD1; ITC, 20 °C, KCl 100.0 mM): −14.5 cal mol^−1 K^−1 | Ka (EH domain of EHD1; ITC, 20 °C, KCl 125.0 mM): 65000 M⁻¹ | TΔS (EH domain of EHD1; ITC, 20 °C, KCl 125.0 mM): -4.046 kcal/mol | ΔG (EH domain of EHD1; ITC, 20 °C, KCl 125.0 mM): -6.45 kcal/mol | ΔH (EH domain of EHD1; ITC, 20 °C, KCl 125.0 mM): -10.5 kcal/mol | ΔS (EH domain of EHD1; ITC, 20 °C, KCl 125.0 mM): −13.8 cal mol^−1 K^−1 | Ka (EH domain of EHD1; ITC, 20 °C, KCl 150.0 mM): 53000 M⁻¹ | TΔS (EH domain of EHD1; ITC, 20 °C, KCl 150.0 mM): -4.163 kcal/mol | ΔG (EH domain of EHD1; ITC, 20 °C, KCl 150.0 mM): -6.331 kcal/mol | ΔH (EH domain of EHD1; ITC, 20 °C, KCl 150.0 mM): -10.5 kcal/mol | ΔS (EH domain of EHD1; ITC, 20 °C, KCl 150.0 mM): −14.2 cal mol^−1 K^−1 | Ka (EH domain of EHD1; ITC, 20 °C, KCl 300.0 mM): 24800 M⁻¹ | TΔS (EH domain of EHD1; ITC, 20 °C, KCl 300.0 mM): -4.369 kcal/mol | ΔG (EH domain of EHD1; ITC, 20 °C, KCl 300.0 mM): -5.889 kcal/mol | ΔH (EH domain of EHD1; ITC, 20 °C, KCl 300.0 mM): -10.26 kcal/mol | ΔS (EH domain of EHD1; ITC, 20 °C, KCl 300.0 mM): −14.9 cal mol^−1 K^−1 | Ka (EH domain of EHD1; ITC, 20 °C, KCl 450.0 mM): 17800 M⁻¹ | TΔS (EH domain of EHD1; ITC, 20 °C, KCl 450.0 mM): -4.721 kcal/mol | ΔG (EH domain of EHD1; ITC, 20 °C, KCl 450.0 mM): -5.696 kcal/mol | ΔH (EH domain of EHD1; ITC, 20 °C, KCl 450.0 mM): -10.43 kcal/mol | ΔS (EH domain of EHD1; ITC, 20 °C, KCl 450.0 mM): −16.1 cal mol^−1 K^−1 | Ka (EH domain of EHD1; ITC, 25.0 °C): 606000 M⁻¹ | TΔS (EH domain of EHD1; ITC, 25.0 °C): -4.056 kcal/mol | ΔG (EH domain of EHD1; ITC, 25.0 °C): -7.881 kcal/mol | ΔH (EH domain of EHD1; ITC, 25.0 °C): -11.94 kcal/mol | ΔS (EH domain of EHD1; ITC, 25.0 °C): −13.6 cal mol^−1 K^−1 | non-electrostatic ΔG (EH domain of EHD1; from (Ka)ne, 20°C): -5.2 kcal/mol | ΔCp (change in heat capacity upon binding) (EH domain of EHD1; from response of ΔH to temperature, 5 to 25°, ITC): −150 cal mol^−1 K^−1 | interaction detected by ITC (Eps15 EH2): unable to detect any interaction
